Screens as filed in PubChem.
Sampled rows, rich in hits. Any-hit rate of the full collection: about 1.4%.
Fh CTSL1 inh – blocks F. hepatica cathepsin L1 in PFM18AAP counter-screen. recombinant F. hepatica cathepsin L1, Z-Leu-Arg-MCA fluorescence. inhibition, % at 5.96 µM. actives 0.49% (n = 300,000);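 active = inhibition above the mean of all tested compounds plus 3 SD, set per screening campaign, cut at about 17% in these data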
Diaphorase act – activates diaphorase or chemically reduces, flagging diaphorase assay artifacts. Diaphorase/resazurin coupled assay, resorufin fluorescence, 16 min; active compounds read high; 1 = vehicle wells, 0 = NADH-free wells. activation factor at 20 µM. actives 0.005% (n = 190,000). AID 1229;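 active = diaphorase activity raised at least twofold by the compound at 20 µM; inactive = activation factor below 2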
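Assay system: Purified diaphorase enzyme from Clostridium kluyveri | Amount: Enzyme 0.07 U/mL final | Dosing: Compound 20 µM once, DMSO 1% | Timing: 16 min reaction at room temperature | Detection: Fluorescence, excitation 544 nm and emission 590 nm | Evaluation: Higher resorufin formation from activation or reduction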
HKDC1 inhibitor – inhibitors of human hexokinase HKDC1; Q2TB90; recombinant HKDC1, G6PDH/diaphorase resazurin coupled fluorescence; inhibition, % at 20 µM; actives 0.16% (n = 340,000); AID 493160;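 active = inhibition above about 35% when tested at 20 µM, limit read from the data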
Target sequence (Q2TB90 whole entry, looked up): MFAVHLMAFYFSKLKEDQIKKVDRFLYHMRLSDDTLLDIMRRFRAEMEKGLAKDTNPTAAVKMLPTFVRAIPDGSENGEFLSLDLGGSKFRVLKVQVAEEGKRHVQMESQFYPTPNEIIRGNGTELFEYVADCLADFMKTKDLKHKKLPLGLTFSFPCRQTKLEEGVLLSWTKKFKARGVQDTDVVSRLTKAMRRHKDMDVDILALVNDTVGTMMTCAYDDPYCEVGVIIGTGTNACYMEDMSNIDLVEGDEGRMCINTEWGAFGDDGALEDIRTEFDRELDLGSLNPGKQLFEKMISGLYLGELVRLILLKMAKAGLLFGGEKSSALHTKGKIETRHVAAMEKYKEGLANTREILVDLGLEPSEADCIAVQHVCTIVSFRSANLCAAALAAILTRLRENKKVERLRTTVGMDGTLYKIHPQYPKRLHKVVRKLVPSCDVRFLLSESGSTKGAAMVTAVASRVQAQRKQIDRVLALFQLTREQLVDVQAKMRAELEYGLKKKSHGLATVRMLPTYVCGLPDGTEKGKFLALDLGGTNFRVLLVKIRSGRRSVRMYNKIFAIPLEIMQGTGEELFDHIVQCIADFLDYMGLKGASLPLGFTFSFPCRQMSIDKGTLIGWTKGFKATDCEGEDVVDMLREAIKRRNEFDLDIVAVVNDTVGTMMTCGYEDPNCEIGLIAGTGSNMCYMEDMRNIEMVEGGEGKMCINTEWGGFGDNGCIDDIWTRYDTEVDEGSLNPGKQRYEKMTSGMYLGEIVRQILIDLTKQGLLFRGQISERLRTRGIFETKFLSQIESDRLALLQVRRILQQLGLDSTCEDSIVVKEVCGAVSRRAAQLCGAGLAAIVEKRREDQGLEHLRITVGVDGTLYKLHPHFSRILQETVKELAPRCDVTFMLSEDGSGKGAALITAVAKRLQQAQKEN
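Assay system – recombinant HKDC1 (HK5) hexokinase enzyme, produced in-house · Input – HKDC1 at 5 µg/mL · Reagent – glucose plus 1 mM ATP as hexokinase substrates · Timing – 90 min reaction incubation at room temperature, dark · Measured by – G6PDH/diaphorase-coupled fluorescence, 1 mM NADP, 100 µM resazurin, 525/613 nm · Benchmarks – DMSO-enzyme wells negative, buffer-substituted wells positive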
Diaph inh CS – diaphorase inhibition or chemical oxidation counter-screen; diaphorase resazurin-to-resorufin fluorescence, NADH, 16 min; bacterial (C. kluyveri) enzyme, not human; inhibition, % at 20 µM; actives 0.69% (n = 190,000); AID 1217;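 active = primary screen inhibition at 20 µM above a set limit, cut at about 50% in these data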
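System: Bacterial diaphorase enzyme (C. kluyveri) | Incubation: 16-min room-temperature incubation before reading | Benchmarks: No-NADH positive control and DMSO neutral control | Measured by: Resorufin fluorescence 544/590 nm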
ATG4B inh – blocks human ATG4B protease cleavage of LC3 substrate; actives 0.51% (n = 340,000); ATG4B cleavage of LC3-PLA2, NBD-HPC fluorescence, 1 h; inhibition, % at 8.33 µM; Q9Y4P1; in the data active = inhibition above about 40%
ATG4B conf – confirmation of human ATG4B inhibitors | shares compounds with ATG4B inh | ATG4B protease fluorescent substrate cleavage assay | inhibition, % at 8.33 µM | actives 92% (n = 320) | AID 504757; in the data active = inhibition above about 39%
PLA2 counter – inhibits human PLA2, flagging false ATG4B inhibitors. shares compounds with ATG4B inh. purified PLA2, NBD-C6-HPC fluorescence, 45 min. inhibition, % at 8.33 µM. actives 66% (n = 1,600). AID 588402; in the data active = inhibition above about 50%
A number is an active result.

`O=C1/C(=C\c2cc([N+](=O)[O-])ccc2O)SC(=S)N1Cc1ccc(Cl)cc1` gave Fh CTSL1 inh inactive, HKDC1 inhibitor inactive, ATG4B inh 52 and PLA2 counter 51.
CCCCCCCOC(=O)C[N+](C)(C)CCOC1CC2CCC1(C)C2(C)C (stereo not given) was read as Diaphorase act inactive, HKDC1 inhibitor inactive, Diaph inh CS inactive, ATG4B inh 53, ATG4B conf 48 and PLA2 counter inactive.
`Cc1ccc2c(c1)[nH]c1c(N3CCN(Cc4ccccc4)CC3)ncnc12` gave Fh CTSL1 inh inactive, Diaphorase act inactive, HKDC1 inhibitor inactive, Diaph inh CS inactive, ATG4B inh 62 and PLA2 counter 79.
Cc1ccccc1CSCC(=O)Nc1ccccc1-c1ccccc1 was read as Fh CTSL1 inh inactive, Diaphorase act inactive, HKDC1 inhibitor inactive, Diaph inh CS inactive, ATG4B inh 51 and PLA2 counter 59.
Cc1ccc(/C(=N/Nc2nc3ccccc3s2)C2=C(O)c3ccccc3C2=O)cc1 was read as Fh CTSL1 inh inactive, Diaphorase act inactive, HKDC1 inhibitor inactive, Diaph inh CS inactive, ATG4B inh 45 and PLA2 counter 65.
COc1cc(/C=N/NC(=O)c2ccccn2)ccc1OC(=O)c1cccs1 was read as Fh CTSL1 inh inactive, HKDC1 inhibitor inactive and ATG4B inh inactive.
`O=C1Nc2ccc(Cl)cc2C12Nc1ccccc1-c1nnc(SCc3ccccc3F)nc1O2` (stereo not given) gave Fh CTSL1 inh inactive, Diaphorase act inactive, HKDC1 inhibitor inactive, Diaph inh CS inactive, ATG4B inh 50 and PLA2 counter 63.
Screening Cc1ccc(-c2c3c(nc4sc(C(N)=O)c(N)c24)CCC3)cc1 returned Fh CTSL1 inh inactive, Diaphorase act inactive, HKDC1 inhibitor inactive, Diaph inh CS inactive, ATG4B inh 55 and PLA2 counter 59.
For Cc1cccc(N2CCN(C(=O)C3CCN(c4ncnc5c4nc4n5CCCCC4)CC3)CC2)c1C the results were Fh CTSL1 inh inactive, HKDC1 inhibitor inactive, ATG4B inh 63 and PLA2 counter 78.
`COc1cc(/C=C2\SC(=Nc3ccccc3)N(CCc3c[nH]c4ccccc34)C2=O)ccc1OC(C)C(=O)O` (stereo not given) gave Fh CTSL1 inh inactive, Diaphorase act inactive, HKDC1 inhibitor inactive, Diaph inh CS inactive, ATG4B inh 46, ATG4B conf 51 and PLA2 counter inactive.
CCn1c(C)c(C(C)=O)c(N2CCN(c3cccc(Cl)c3)CC2)nc1=S was read as Fh CTSL1 inh inactive, Diaphorase act inactive, HKDC1 inhibitor inactive, Diaph inh CS inactive and ATG4B inh inactive.
Screening COc1ccc(N=C2S/C(=C\c3ccc(OC(C)C(=O)O)c(OC)c3)C(=O)N2CCc2c[nH]c3ccccc23)cc1 (stereo not given) returned Diaphorase act inactive, HKDC1 inhibitor inactive, Diaph inh CS 58, ATG4B inh 58 and PLA2 counter 65.
Screening CCC1=Nc2cc(C(=O)N3CCCCC3)ccc2Sc2ccc(C)cc21 returned Fh CTSL1 inh inactive, HKDC1 inhibitor inactive, ATG4B inh 52.2 and PLA2 counter 57.2.
`NC(=O)C1CCN(C(=S)c2ccc(-c3ccc(Br)cc3)o2)CC1` gave Fh CTSL1 inh inactive, Diaphorase act inactive, HKDC1 inhibitor inactive, Diaph inh CS inactive, ATG4B inh 51 and PLA2 counter inactive.
`Cc1ccccc1OCC(=O)Nc1ccc2[nH]ncc2c1` gave Fh CTSL1 inh inactive, HKDC1 inhibitor inactive and ATG4B inh inactive.
CC(C)C(=O)N1CCN(c2ccccc2NC(=O)c2ccco2)CC1 was read as Fh CTSL1 inh inactive, HKDC1 inhibitor inactive and ATG4B inh inactive.
O=C(COc1ccc2c3c(c(=O)oc2c1)CCC3)Nc1ccc(CN2CCOCC2)cc1 was read as Fh CTSL1 inh inactive, HKDC1 inhibitor inactive and ATG4B inh inactive.
CCC(=O)Nc1cc2c3c(c1)CCC(=O)N3CCC2 was read as Fh CTSL1 inh inactive, HKDC1 inhibitor inactive and ATG4B inh inactive.
Cc1c(Cl)c([N+](=O)[O-])nn1CCCC(=O)Nc1cc(Oc2ccccc2)cc([N+](=O)[O-])c1 was read as Fh CTSL1 inh inactive, Diaphorase act inactive, HKDC1 inhibitor inactive, Diaph inh CS inactive, ATG4B inh 89 and PLA2 counter 88.
For O=C(CCc1nc2ccccc2c(=O)[nH]1)NNC(=O)c1ccc(F)cc1 the results were HKDC1 inhibitor inactive and ATG4B inh inactive.
CC(=O)N1CCN(C(=O)c2ccc(S(=O)(=O)Nc3ccccc3C)cc2)CC1 was read as Fh CTSL1 inh inactive, HKDC1 inhibitor inactive and ATG4B inh inactive.
`O=C(CN1C(=O)c2cccnc2Oc2ccc(Cl)cc21)Nc1ccccc1F` gave Fh CTSL1 inh inactive, HKDC1 inhibitor inactive and ATG4B inh inactive.
Screening CC[C@]1(C(=O)OC)[C@H]2C(=O)N(C)C(=O)[C@H]2[C@H]2CN=C(SCC3CC3)N21 returned HKDC1 inhibitor inactive and ATG4B inh inactive.
Screening Cc1ccccc1NC1=C(C(=O)c2ccccc2)N(C)S(=O)(=O)c2ccccc21 returned Fh CTSL1 inh inactive, Diaphorase act inactive, HKDC1 inhibitor inactive, Diaph inh CS inactive and ATG4B inh inactive.
CC(NS(=O)(=O)c1c(N)n(C)c(=O)n(C)c1=O)c1ccccc1 (stereo not given) was read as Fh CTSL1 inh inactive, HKDC1 inhibitor inactive and ATG4B inh inactive.
Screening COc1cccc(CN(C)C(=O)c2ccc(S(=O)(=O)Nc3ccccc3F)cc2)c1OC returned HKDC1 inhibitor inactive and ATG4B inh inactive.
For Cc1c(Cl)c([N+](=O)[O-])nn1CCCC(=O)N(Cc1ccccc1)Cc1ccccc1 the results were Fh CTSL1 inh inactive, Diaphorase act inactive, HKDC1 inhibitor inactive, Diaph inh CS inactive, ATG4B inh 52 and PLA2 counter 60.
CCOC(=O)c1sc2ccccc2c1NC(=O)c1coc2ccccc2c1=O was read as Fh CTSL1 inh inactive, Diaphorase act inactive, HKDC1 inhibitor inactive, Diaph inh CS inactive, ATG4B inh 53 and PLA2 counter inactive.
`COc1ccc2c(c1)[nH]c1c(N3CCN(Cc4ccc5c(c4)OCO5)CC3)ncnc12` gave Fh CTSL1 inh inactive, Diaphorase act inactive, HKDC1 inhibitor inactive, Diaph inh CS inactive, ATG4B inh 45 and PLA2 counter 58.
CCN1C(=O)c2ccc(C(=O)Nc3c(C)cc(C)cc3C)cc2C1=O was read as Fh CTSL1 inh inactive, HKDC1 inhibitor inactive and ATG4B inh inactive.
COc1cccc(NC=C2C(=O)OC(C)(C)OC2=O)c1 was read as Fh CTSL1 inh inactive, Diaphorase act inactive, HKDC1 inhibitor inactive, Diaph inh CS inactive and ATG4B inh inactive.
